Screening data from PubChem.
PKA-R2B act = activators of PKA-R2B holoenzyme, primary screen, biochemical, fluorescence polarization, Cy5-IP20, human; PKA-R2B holoenzyme dissociation; R2B truncated from residue 108, S112A mutant; 0% DMSO only, 100% 113 µM cGMP; activation, % at 11.4 µM; hit rate 0.079% among 340,000; AID 504700, 2011;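 active = activation above a cutoff set at the mean over all compounds plus 3 SD, cut at about 18% in these data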;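 note: higher means more holoenzyme dissociation and a rise in polarization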
Target sequence (P31323 whole entry, looked up, other chains not shown, the tested form may be a part): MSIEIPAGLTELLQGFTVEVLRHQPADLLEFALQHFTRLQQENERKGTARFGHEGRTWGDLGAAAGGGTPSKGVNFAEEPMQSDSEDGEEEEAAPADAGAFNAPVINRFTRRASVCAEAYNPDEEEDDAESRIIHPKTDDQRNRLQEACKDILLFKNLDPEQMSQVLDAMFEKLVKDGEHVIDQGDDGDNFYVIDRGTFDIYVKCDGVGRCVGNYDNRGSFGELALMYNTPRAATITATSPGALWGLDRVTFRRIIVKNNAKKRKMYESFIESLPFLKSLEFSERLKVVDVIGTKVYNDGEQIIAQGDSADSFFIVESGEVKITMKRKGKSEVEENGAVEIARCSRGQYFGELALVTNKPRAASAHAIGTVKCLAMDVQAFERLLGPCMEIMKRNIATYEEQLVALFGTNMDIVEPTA
SR-BI DiI-HDL act = activators of SR-BI mediated DiI-HDL uptake, primary screen, ldlA[mSR-BI] CHO cells, DiI fluorescence | 3 h; 100 = double the neutral-control signal | activation, % at 12.5 µM | hit rate 0.096% among 320,000 | AID 504775, 2011;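 active = mean replicate activation of at least 60% and every replicate at or above 60%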;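 note: 0% = median plate neutral-control signal and 100% = twice that signal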
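Material: SR-BI-overexpressing, LDLR-lacking CHO cells; schedule: compound exposure 3 h, 37 °C; reagent: DiI-labelled HDL at 10 µg/mL final; technique: bottom-read fluorescence, 550/595 nm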
Vif inh = HIV Vif self-association inhibitors, primary screen, imaging, HEK293T, single point. AID 602346, 2012. hit rate 0.35% among 340,000. inhibition, % at 7.49 µM. HEK293T cells, Vif self-association by quenched fluorescence, 24 h; in the data active = inhibition above about 50%, passing the limit was not always enough
PKA-R1A act = activators of PKA-R1A holoenzyme, primary screen, biochemical, fluorescence polarization, Cy5-IP20, bovine R1A, mouse PKAc. cAMP-dependent protein kinase type I-alpha regulatory subunit (Bos taurus) + …. PKA-R1A dissociation; scaled: DMSO 0%, 113 µM cGMP 100%. activation, % at 11.4 µM. hit rate 0.083% among 340,000. AID 504707, 2011;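 active = percent activation above the mean of all tested compounds plus 3 SD, cut at about 19% in these data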;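 note: higher means more PKAc released from R1A so a rise in polarization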
SR-BI HDL uptake = inhibitors of SR-BI mediated HDL lipid uptake, primary screen, ldlA[mSR-BI] cells, fluorescence, single point; Scavenger receptor class B member 1 (Mus musculus), Q61009; ldlA[mSR-BI] CHO cells, DiI-HDL uptake fluorescence, 3 h; inhibition, % at 12.5 µM; hit rate 0.96% among 320,000; AID 488896, 2010;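 active = mean replicate inhibition of at least 70% and a set share of replicates each scoring 70 or more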;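 note: 0% = median of neutral control wells and 100% = median of positive control wells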
* = called active by the depositor; · = no result given. In the library only some 1.4% were active in any assay of this set; here they are far more common.

SMILES	PKA-R2B act	SR-BI DiI-HDL act	Vif inh	PKA-R1A act	SR-BI HDL uptake
COc1cc(C(=O)Nc2sc3c(c2C(=O)O)CCC(C)C3)cc(OC)c1OC (centres undefined)	-4.2	19.2	122.3*	5.1	-19.2
O=C(O)c1nn(-c2ccccc2)c(-c2ccccc2)c1C(=O)c1ccccc1	8.7	11.1	-5.8	1.2	-11.1
Cc1ccc(Cl)cc1N1CCN(C(c2ccc(C#N)cc2)c2nnnn2C2CCCC2)CC1 (centres undefined)	7.1	-33.1	11.4	-0.9	33.1
O=C(N/N=C\c1cc([N+](=O)[O-])ccc1N1CCCC1)c1ccccn1	11.8	-72.8	5.0	2.7	72.8*
O=C(N/N=C/c1cccc([N+](=O)[O-])c1O)c1cccs1	-0.1	-98.4	0.0	6.0	98.4*
COc1cccc(/C=N/NC(=O)c2nc(-c3ccccc3)cc(-c3ccccc3)n2)c1O	4.1	-106.0	-1.4	-16.9	106.0*
COCCn1c(C)cc(/C=N/NC(=O)c2cc3ccccc3cc2O)c1C	-2.1	-95.3	-4.0	-12.2	95.3*
O=C(N/N=C/c1cccn1-c1ccc([N+](=O)[O-])cc1)c1cccnc1	2.9	-88.8	-2.0	-5.6	88.8*
NC(=S)n1[nH]c(-c2ccc([N+](=O)[O-])cc2)c(N=Nc2ccccc2[N+](=O)[O-])c1=O	-0.6	-89.3	-0.7	0.4	89.3*
O=C(CN1N=C(C(F)(F)F)CC1(O)c1ccc([N+](=O)[O-])cc1)c1ccccc1 (centres undefined)	-6.8	-3.7	·	2.3	3.7
COc1ccccc1CCNC(=O)c1cc(-c2ccncc2)nc2ccc(Br)cc12	12.7	-77.4	9.8	0.3	77.5*
CCN(CC(=O)Nc1ccc(NC(C)=O)cc1)C(=O)c1ccccc1CCc1ccccc1	-1.4	-63.1	24.6	-1.3	63.1
CN(c1ccccc1)c1nc(N)c([N+](=O)[O-])c(Nc2ccccc2)n1	-4.5	-22.5	-10.8	12.0	22.5
COc1cc(-c2cc(C(=O)Nc3ccc(O)cc3)c3ccccc3n2)cc(OC)c1OC	1.6	·	-7.7	-1.5	·
Cc1ccc(C)c(NC(=O)COC(=O)c2ccc3c(c2)OCCO3)c1	4.4	10.1	-0.2	7.1	-10.1
Cc1cc(/C=C\c2ccc3cc(N(C)C)ccc3[n+]2C)c(C)n1-c1ccccc1	10.0	166.2*	·	1.5	-166.2
CCOc1cc(C(=O)N2CCC(CC3CC(c4cccc(Br)c4)=NO3)(C(=O)NCC3CCCCC3)CC2)cc(OCC)c1OCC (centres undefined)	-9.2	-73.6	-7.7	-4.8	73.6*
Nc1ccccc1C(=O)NN=Cc1cccnc1	·	·	-2.4	·	·
O=C(Nc1nc2c(s1)CCCC2)c1cccnc1	-4.9	-15.3	-3.3	-11.3	15.3
CCCNC(=O)C1(C)CCN1C(=O)Cc1ccc(C(C)C)cc1 (centres undefined)	·	·	17.0	·	·
CCCC(=O)N1CCN(c2ccc(NC(=O)c3cc4ccccc4o3)cc2Cl)CC1	-4.1	-61.8	-38.7	-11.1	61.8
COCCNc1oc(/C=C/c2ccccc2)nc1C#N	-2.5	-19.2	55.3*	-3.9	19.2
CC(C)(C)c1cc(C(=O)N/N=C/c2ccccc2O)n(-c2ccccc2)n1	13.7	-100.1	-3.9	1.9	100.1*
C[C@]12C[C@H](O)[C@H]3[C@@H](CCC4=CC(=O)CC[C@@]43C)[C@@H]1CC[C@@H]2C(=O)CO	-6.5	87.2*	2.1	-3.8	-5.6
COc1ccc(Nc2nc(N(C)c3ccccc3)nc(N)c2[N+](=O)[O-])cc1	-6.5	137.5*	0.9	11.2	-137.5
SMILES	PKA-R2B act	SR-BI DiI-HDL act	Vif inh	PKA-R1A act	SR-BI HDL uptake
COC(=O)C1(C)NC(=O)c2ccccc2N1 (centres undefined)	11.1	12.8	3.6	12.9	-12.8
Fc1cc(Cl)cc2ccc(-c3ccccc3)nc12	·	·	-2.6	·	·
CC(Oc1cc2oc(=O)c3c(c2cc1Cl)CCC3)C(=O)NCc1cccnc1 (centres undefined)	-5.8	-85.7	11.3	1.1	85.7*
CC(C)(C)NC(=O)C(c1ccncc1)N(C(=O)Cn1nnc(-c2ccc(F)cc2)n1)c1ccccc1F (centres undefined)	-3.5	-1.4	60.5*	-3.2	1.4
CCn1c(SCC(=O)Nc2ccc(N(C)C)cc2)nnc1-c1ccco1	-5.9	3.9	1.4	8.3	-3.9
COc1cccc(C(=O)NCC(=O)N/N=C/c2cccc(OC(=O)c3ccc([N+](=O)[O-])cc3)c2)c1	0.2	15.3	-0.7	0.6	-15.3
Cc1ccc(C)c(N(C(=O)CNC(=O)c2ccco2)C(C(=O)NCC2CCCO2)c2ccccc2)c1 (centres undefined)	-4.7	2.1	2.8	-4.5	-2.1
COc1c2ccoc2nc2c(OC)c(OCC(O)C(C)(C)O)ccc12 (centres undefined)	-8.7	6.0	·	-11.4	-6.0
O=C(/C=C/c1ccc(F)cc1)Nc1cccc(S(=O)(=O)N2CCOCC2)c1	11.6	-74.4	6.5	-2.0	74.4*
Cc1ccc(NC(=O)CC(C(=O)O)c2ccccc2)cc1 (centres undefined)	1.4	40.6	-5.1	-15.0	-40.6
COc1ccccc1CN1CCNC(=O)C1CC(=O)NCC1CCOCC1 (centres undefined)	4.5	17.1	1.3	-1.4	-17.1
CC1CCc2c(sc(NC(=O)c3cccn3C)c2C(N)=O)C1 (centres undefined)	-20.6	-81.3	-11.7	-5.9	81.3*
CNC(=O)CN(c1ccc(Oc2ccccc2)cc1)S(=O)(=O)c1ccc(C)cc1	3.0	22.1	7.9	2.6	-22.1
CCOc1ccc(NC(=O)c2sc3nc(N4CCOCC4)c4c(c3c2N)CC(C)(C)OC4)cc1	-8.8	-19.9	-4.1	-5.3	19.9
Oc1ccccc1-c1nc(NC2CCCC2)c2ccccc2n1	-5.5	-81.6	-10.5	-8.3	81.6*
c1ccc(-n2c(-c3cccs3)nc3nc4ccccc4nc32)cc1	6.4	6.3	-5.5	-1.2	-6.3
CCn1cc(/C=C(\NC(=O)c2ccccc2)C(=O)NCCCN2CCOCC2)c2ccccc21	3.4	31.9	-3.4	-6.7	-31.9
Oc1ccc(C2Nc3cccc4cccc(c34)N2)c(O)c1	0.6	-90.9	-1.0	-3.6	90.9*
Cc1ncc(CO)c(/C=N/NC(=O)c2cc(Br)ccc2O)c1O	-4.7	-116.4	7.8	-3.7	116.5*
O=C1CC2(CCN(C(=O)C3CC(=O)N(c4ccc(F)cc4)C3)CC2)Oc2ccccc21 (centres undefined)	-8.8	-1.0	-0.1	-10.2	1.0
O=C(CP(=O)(c1ccccc1)c1ccccc1)Nc1nc2ccc(Cl)cc2s1	-4.5	-17.6	-6.7	4.2	17.6
Cc1nc(C(=O)Nc2ccc(Cl)cc2)sc1C1(C)CC(c2cccc([N+](=O)[O-])c2)=NO1 (centres undefined)	-10.7	-77.1	·	14.5	77.1*
